Laboratory results from article PMC7814360 (Investigative Ophthalmology & Visual Science, 2021).
Ends that are not written are not given here.

What was measured:
[1] = Quantification of H-KI20 in ocular tissues after topical instillation; format: in vivo; conditions: mouse CNV model, 0.5, 1 and 3 hours after topical instillation, PRM
Summary of the method: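 Choroidal neovascularization was induced in adult C57BL/6J mice with four 532-nm laser burns (100 ms, 50 μm, 120 mW) around the optic disc. On day 7, 6 μL of FITC-labeled test peptide (2 mM) was instilled topically six times at 10-min intervals (n = 3 per group). At 0.5, 1 and 3 h, sclera–choroid–RPE complex and retina were trypsin-digested. A 100 ng/mL stable-isotope-labeled internal standard was spiked in, and samples were quantified by nano-UPLC–Orbitrap PRM.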

HRECs [2] = test: High-content image analysis, cell roundness; format: cell-based, human; conditions: H-KI20 alone, 30 hours, Operetta HCA, interval 0.5 h
Summary of the method: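 About 3 × 10^4 HRECs/well were plated in 12-well plates and allowed to attach overnight. Test compound was added 2 h before imaging. Cells were imaged live in an Operetta high-content system for […] at 0.5-h intervals. Roundness is a shape index normalized to 1.0 for a perfect circle, decreasing for elongated or irregular cells.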

retina = test: Histologic examination of retina after intravitreal injection; format: in vivo, mouse; conditions: 50 or 75 mM H-KI20 intravitreal, five days later, mice
[3] = Stability assay of H-KI20 in aqueous solutions; format: physicochemical; conditions: 200 µg/mL, HPLC
JNK2 = JNK2 (Homo sapiens, UniProt P45984); test: Surface plasmon resonance; format: binding
JNK2, sequence (P45984 whole entry): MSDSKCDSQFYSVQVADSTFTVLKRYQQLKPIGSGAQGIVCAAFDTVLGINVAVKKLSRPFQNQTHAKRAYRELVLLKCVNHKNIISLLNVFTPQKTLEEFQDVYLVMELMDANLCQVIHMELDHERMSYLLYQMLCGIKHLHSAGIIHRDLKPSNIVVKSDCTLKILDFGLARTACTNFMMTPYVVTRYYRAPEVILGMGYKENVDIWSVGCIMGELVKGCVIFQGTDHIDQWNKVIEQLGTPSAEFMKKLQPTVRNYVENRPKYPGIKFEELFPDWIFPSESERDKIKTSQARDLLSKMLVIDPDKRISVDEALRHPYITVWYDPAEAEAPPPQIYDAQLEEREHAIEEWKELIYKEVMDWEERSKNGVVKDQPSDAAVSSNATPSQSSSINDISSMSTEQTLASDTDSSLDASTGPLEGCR
Summary of the method: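 SPR was run on a Biacore T200. The chip was conditioned with 500 mM EDTA and 100 mM NaOH. Recombinant human JNK2 at 27.5 μg/mL was captured on an NTA chip at 10 μL/min. Serial peptide concentrations were injected in PBS with 0.05% Tween-20, pH 7.4, at 25°C (association 120 s, dissociation 180 s). Double reference subtraction was applied, then a global Langmuir 1:1 fit.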

[4] = tested on: cornea neovascularization; conditions: topical application of high concentrations; cited from earlier work
HRECs [5] = test: Cytotoxicity, MTS; format: cell-based, human; conditions: H-KI20 at different concentrations; three independent assays
Summary of the method: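 HRECs were seeded in 96-well plates at […]. They were treated with VEGF or test peptide, and viability was read by MTS following the manufacturer's protocol.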

HRECs [6] = test: Cellular uptake, flow cytometry quantitative analysis; format: in vitro ADME, human; conditions: 200 µM, three independent assays
Summary of the method: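 HRECs were seeded at 1 × 10^6 on a 30-mm plate. At confluence they were exposed to FITC-labeled test peptide at 200 μM in complete medium for 30 min, 1, 6, 12 and 24 h. Cells were washed, trypsinized, resuspended in PBS and kept dark. FITC-positive cell number and mean fluorescence intensity were read by flow cytometry. Three independent assays; means ± SEM.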

HRECs [7] = test: Tube formation assay on Matrigel; format: cell-based, human; conditions: 25 ng/mL VEGF, three independent assays
Summary of the method: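 About 2 × 10^4 HRECs were seeded on Matrigel-precoated wells, with or without 25 ng/mL VEGF, alongside test peptides or Avastin. Incubation was at 37°C for four hours per methods (three hours per legend). Three random fields per well were photographed, and total tube length and branch points were quantified by ImageJ. Three independent assays; means ± SEM.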

HRECs [8] = test: Cell migration; format: cell-based, human; conditions: 25 ng/mL VEGF; 200 µM H-KI20 or H-KI20S, or 12.5 mg/mL bevacizumab; 12 hours; three independent assays

Substance: IIGKGRSYKGTVSITKSGIK [H-KI20]
- persistence of concentration in ocular tissues after topical instillation [1]: maintained for at least three hours
- cell roundness (HRECs [2]): no effect on the roundness of cells
- retinal histology (HE) after intravitreal injection (retina): All layers of the retina were normal and intact, without edema or inflammatory or immune reactions
- stability at 4°C compared with 37°C ([3]; BSS, PBS and HBS, n = 4 or 5): more stable
- stability in H2O and PBS ([3]; H2O and PBS pH 7.4, 37°C, incubation for 24 or 48 hours): partially degraded
- Kd (JNK2): 83.7 µM
- cell ultrastructure of cornea and conjunctiva [4]: no effect on the cell ultrastructure of cornea and conjunctiva
- cytotoxicity / proliferation of HRECs (MTS) (HRECs [5]): no effect on the proliferation of HRECs

Substance: FITC-H-KI20: FITC-labeled H-KI20 used to test cellular permeability (IIGKGRSYKGTVSITKSGIK; also: FITC-labeled, site not given here)
- mean fluorescence intensity (MFI) compared with untreated cells (HRECs [6]; 30 minutes): 217 fold
- MFI after 24 hours compared with that after 30 minutes (HRECs [6]; 24 hours vs 30 minutes): 3.67 fold

Substance: Bevacizumab [Avastin]
- VEGF-induced tube formation (tube length and branch points) (HRECs [7]): significantly inhibited
- migration of VEGF-stimulated HRECs (wound closure) (HRECs [8]): inhibited the migration of cells significantly
